Activity calls are given as the source filed them. The rule behind the calls is not given here.

In general, IC50 refers to the concentration that gives 50% inhibition. Higher therefore signals lower potency.

Assay [1] addresses T1, Phospholipase A and acyltransferase 2 (Homo sapiens, UniProt Q9NWW9).
T1 sequence (Q9NWW9 whole entry): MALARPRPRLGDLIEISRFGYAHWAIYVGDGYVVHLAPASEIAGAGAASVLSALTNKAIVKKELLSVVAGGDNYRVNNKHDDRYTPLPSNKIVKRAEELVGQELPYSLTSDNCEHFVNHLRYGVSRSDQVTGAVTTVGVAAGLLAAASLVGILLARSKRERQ
The assay can be described thus: Inhibition of full-length C-terminal FLAG-tagged human PLAAT2 expressed in HEK293T cell lysate preincubated for 30 mins followed by MB064 addition and measured after 20 mins by SDS-PAGE based ABPP analysis. The format is cell-free, HEK-293T. Summed up:
(§1)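 Dose–response competitive ABPP on cytosol only, from HEK293T overexpressing FLAG-tagged PLAAT. Inhibitor 30 min rt, then MB064 20 min rt. PLAAT2 0.25 μg/μL with 250 nM probe; PLAAT3 0.5 μg/μL with 250 nM; PLAAT4 and PLAAT5 1 μg/μL with 500 nM. Fluorescence normalized to Coomassie. IC50 from curves, reported as pIC50 ± SEM, n = 3.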

The target of assay [2] is T2, Phospholipase A and acyltransferase 5 (Homo sapiens, UniProt Q96KN8).
T2 sequence (Q96KN8 whole entry): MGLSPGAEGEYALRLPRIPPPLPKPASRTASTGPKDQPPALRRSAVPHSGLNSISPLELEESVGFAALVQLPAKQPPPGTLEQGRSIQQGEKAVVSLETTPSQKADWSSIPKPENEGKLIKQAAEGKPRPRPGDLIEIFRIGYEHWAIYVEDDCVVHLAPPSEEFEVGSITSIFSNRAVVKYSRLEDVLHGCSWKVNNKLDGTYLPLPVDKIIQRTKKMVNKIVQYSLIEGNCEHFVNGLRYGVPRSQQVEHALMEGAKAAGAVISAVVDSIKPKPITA
The assay can be described thus: Inhibition of full-length C-terminal FLAG-tagged human PLAAT5 expressed in HEK293T cell lysate preincubated for 30 mins followed by MB064 addition and measured after 20 mins by SDS-PAGE based ABPP analysis. It counts as cell-free, HEK-293T. Summed up:
as §1

Assay [3] has as its target Cannabinoid receptor 1 (Homo sapiens) (UniProt P21554). Kind of assay: Displacement of [3H]CP55940 from human CB1 receptor expressed in CHOK1 cell membranes at 10 uM by liquid scintillation spectrometry analysis. The conditions noted are these: CHO-K1. The procedure, abridged:
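[3H]CP55940 displacement at human CB1 or CB2 receptors, single test concentration 10 μM. Result expressed as % radioligand displacement ± SD (N = 2, n = 2).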
On the technique in general: Loss of bound radioactivity is the signal in a displacement assay; it reports binding, not function.

In assay [4] the target is T3, Phospholipase A and acyltransferase 5 (Homo sapiens) (UniProt Q96KN8).
T3 sequence (whole entry): T2 sequence (Q96KN8 whole entry)
Kind of assay: Inhibition of full-length C-terminal FLAG-tagged human PLAAT5 expressed in human U2OS cells assessed as reduction in anandamide level at 10 uM incubated for 4 hrs by LC-MS/MS analysis relative to control. The format is cell-based. Summed up:
(§2)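 U2OS cells transfected with PLAAT2, PLAAT5 or empty vector (PEI, 1:5 plasmid/PEI). At 24 h, switched to serum-free medium with 10 μM compound (0.1% DMSO) or DMSO for 4 h at 37 °C. Pellets extracted with MTBE against deuterated internal standards. NAEs, 2-AG and free fatty acids quantified by LC–MS/MS, normalized to live cell count. Four biological replicates; one-way ANOVA.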

For assay [5], the target named is T3, Phospholipase A and acyltransferase 5 (Homo sapiens). Kind of assay: Inhibition of full-length C-terminal FLAG-tagged human PLAAT5 expressed in human U2OS cells assessed as reduction in absolute N-palmitoylethanolamine level at 10 uM incubated for 4 hrs by LC-MS/MS analysis. It counts as cell-based. The procedure, abridged:
as §2

The target is the same in assay [6]. Kind of assay: Inhibition of full-length C-terminal FLAG-tagged human PLAAT5 expressed in human U2OS cells assessed as reduction in absolute N-palmitoleoylethanolamine level at 10 uM incubated for 4 hrs by LC-MS/MS analysis. The format is cell-based. The procedure, abridged: as §2
Assay [7] has as its target T4, Phospholipase A and acyltransferase 2 (Homo sapiens) (UniProt Q9NWW9).
T4 sequence (whole entry): T1 sequence (Q9NWW9 whole entry)
The assay can be described thus: Inhibition of full-length C-terminal FLAG-tagged human PLAAT2 expressed in human U2OS cells assessed as reduction in absolute N-oleoylethanolamine level at 10 uM incubated for 4 hrs by LC-MS/MS analysis. The format is cell-based. The procedure, abridged: as §2

Assay [8] deals with T4, Phospholipase A and acyltransferase 2 (Homo sapiens). Kind of assay: Inhibition of full-length C-terminal FLAG-tagged human PLAAT2 expressed in human U2OS cells assessed as reduction in absolute N-linoleoylethanolamine level at 10 uM incubated for 4 hrs by LC-MS/MS analysis. It counts as cell-based. The procedure, abridged: as §2
The target is the same in assay [9]. Kind of assay: Inhibition of full-length C-terminal FLAG-tagged human PLAAT2 expressed in human U2OS cells assessed as reduction in absolute N-docosahexaenoylethanolamine level at 10 uM incubated for 4 hrs by LC-MS/MS analysis. The format is cell-based. Summed up: as §2
For assay [10], the system named is U2OS. The assay can be described thus: Downregulation of N-linoleoylethanolamine level in human U2OS cells at 10 uM after 4 hrs by LC-MS/MS analysis. It counts as functional, cell-based. The procedure, abridged: as §2
Assay [11] deals with U2OS. The assay can be described thus: Downregulation of N-docosahexaenoylethanolamine level in human U2OS cells at 10 uM after 4 hrs by LC-MS/MS analysis. It counts as functional, cell-based. The procedure, abridged:
as §2

The target of assay [12] is T4, Phospholipase A and acyltransferase 2 (Homo sapiens). Kind of assay: Inhibition of full-length C-terminal FLAG-tagged human PLAAT2 expressed in human U2OS cells assessed as reduction in arachidonic acid level at 10 uM incubated for 4 hrs by LC-MS/MS analysis. It counts as cell-based. Summed up: as §2
The target in assay [13] is T3, Phospholipase A and acyltransferase 5 (Homo sapiens). Kind of assay: Inhibition of full-length C-terminal FLAG-tagged human PLAAT5 expressed in human U2OS cells assessed as reduction in N-docosahexaenoylethanolamine level at 10 uM incubated for 4 hrs by LC-MS/MS analysis. The format is cell-based. Summed up: as §2
The target is the same in assay [14]. Kind of assay: Inhibition of full-length C-terminal FLAG-tagged human PLAAT5 expressed in human U2OS cells assessed as reduction in arachidonic acid level at 10 uM incubated for 4 hrs by LC-MS/MS analysis. It counts as cell-based. Summed up:
as §2

Assay [15] relates to U2OS. Kind of assay: Inhibition of serine hydrolase in human U2OS cell membrane fraction at 10 uM preincubated for 30 mins followed by FP-TAMRA addition and measured after 15 mins by SDS-PAGE based competitive ABPP analysis. Summed up:
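U2OS membrane lysate (2.5 μg/μL) preincubated with inhibitor for 30 min at rt. FP-TAMRA 500 nM added for 15 min at rt. SDS-PAGE with in-gel fluorescence normalized to Coomassie.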

Assay [16] has as its system U2OS. Kind of assay: Inhibition of serine hydrolase in human U2OS cytosolic fraction at 10 uM preincubated for 30 mins followed by FP-TAMRA addition and measured after 15 mins by SDS-PAGE based competitive ABPP analysis. Summed up:
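U2OS cytosol or membrane lysate at 2.5 μg/μL, pretreated with inhibitor or DMSO vehicle for 30 min at rt. Probe then added for 15 min at rt: MB064 at 2 μM or FP-TAMRA at 500 nM. Samples denatured in Laemmli buffer and resolved by SDS-PAGE. In-gel fluorescence scanned at Cy3/Cy5 settings and normalized to Coomassie staining.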

In assay [17] the target is Cytosolic phospholipase A2 beta (Homo sapiens) (UniProt P0C869). The assay can be described thus: Inhibition of human PLA2G4B expressed in HEK293T cell lysates at 10 uM preincubated for 30 mins followed by FP-TAMRA addition and measured after 20 mins by SDS-PAGE based competitive ABPP analysis. The format is cell-free. The following applies: HEK-293T. The procedure, abridged:
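hPLA2G4B, C or D-overexpressing membrane lysate (1 μg/μL) preincubated with inhibitor for 30 min at rt. FP-TAMRA 500 nM added for 20 min at rt. In-gel fluorescence after SDS-PAGE, normalized to Coomassie.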

Chain of Cannabinoid receptor 1 (Homo sapiens) (P21554 whole entry): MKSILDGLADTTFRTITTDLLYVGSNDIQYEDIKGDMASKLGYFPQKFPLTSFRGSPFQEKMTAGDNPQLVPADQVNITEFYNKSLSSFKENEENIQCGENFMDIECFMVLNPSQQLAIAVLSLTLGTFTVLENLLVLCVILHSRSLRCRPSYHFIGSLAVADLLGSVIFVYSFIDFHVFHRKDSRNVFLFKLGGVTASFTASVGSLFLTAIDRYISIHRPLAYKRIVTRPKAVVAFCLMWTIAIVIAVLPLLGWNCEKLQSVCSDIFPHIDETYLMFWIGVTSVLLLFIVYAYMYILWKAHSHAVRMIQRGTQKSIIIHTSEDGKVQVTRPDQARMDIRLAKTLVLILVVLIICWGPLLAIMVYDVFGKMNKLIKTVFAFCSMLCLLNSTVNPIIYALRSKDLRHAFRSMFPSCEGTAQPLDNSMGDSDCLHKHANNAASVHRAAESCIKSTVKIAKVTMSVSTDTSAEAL
Chain of Cytosolic phospholipase A2 beta (Homo sapiens) (P0C869 whole entry): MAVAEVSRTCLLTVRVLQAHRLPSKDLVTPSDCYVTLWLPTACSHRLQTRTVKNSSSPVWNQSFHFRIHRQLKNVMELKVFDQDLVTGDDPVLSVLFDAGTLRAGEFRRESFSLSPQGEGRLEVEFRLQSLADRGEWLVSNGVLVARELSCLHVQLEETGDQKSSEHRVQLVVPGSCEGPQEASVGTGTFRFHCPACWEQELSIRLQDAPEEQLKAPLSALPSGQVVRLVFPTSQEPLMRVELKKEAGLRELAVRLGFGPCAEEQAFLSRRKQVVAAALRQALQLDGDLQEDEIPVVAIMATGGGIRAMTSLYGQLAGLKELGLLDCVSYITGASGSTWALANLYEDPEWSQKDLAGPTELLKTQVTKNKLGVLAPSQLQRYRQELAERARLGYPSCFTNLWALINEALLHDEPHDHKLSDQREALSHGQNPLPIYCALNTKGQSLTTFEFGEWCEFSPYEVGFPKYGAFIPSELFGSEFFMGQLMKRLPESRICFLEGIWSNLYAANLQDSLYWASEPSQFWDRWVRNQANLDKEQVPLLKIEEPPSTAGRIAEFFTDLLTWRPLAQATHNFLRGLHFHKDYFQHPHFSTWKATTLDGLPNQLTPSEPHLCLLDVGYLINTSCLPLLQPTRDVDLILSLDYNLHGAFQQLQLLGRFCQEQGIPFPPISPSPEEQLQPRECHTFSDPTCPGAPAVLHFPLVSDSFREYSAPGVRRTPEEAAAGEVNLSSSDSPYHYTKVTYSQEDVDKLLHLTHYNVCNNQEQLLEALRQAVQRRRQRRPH

As to `O=C(CCCc1ccccc1)C(=O)NCCc1ccc(Oc2ccccc2)cc1`, the half-maximal inhibitory concentration (IC50) in [1] is 50.1 nM; in assay [2] it was 39.8 nM. The Activity in assay [3] was 49%. In addition, in assay [4], the fold change (FC) turned out to be 2. In addition, the inhibition entry in assay [5], in [6], in assay [7], in assay [8] and in assay [9] was “Active” each time. In addition, the inhibition result in [10], in assay [11], in assay [12], in assay [13], in [14] and in [15] was “inactive” in each case. For the same molecule, the inhibition entry in assay [16] and in assay [17] was “inactive” in each case.

The record behind these values is ChEMBL document CHEMBL4622983, “Structure-Activity Relationship Studies of α-Ketoamides as Inhibitors of the Phospholipase A and Acyltransferase Enzyme Family” (J Med Chem, 2020).
